Screening data deposited in PubChem by The Scripps Research Institute Molecular Screening Center.
Compounds with a hit are over-represented: about 2.7% of the library has one in this group of screens.
PAFAH1B3 inh – PAFAH1B3 enzyme inhibitors, primary screen, biochemical, fluorescence polarization, human; Platelet-activating factor acetylhydrolase IB subunit alpha1 (Homo sapiens), Q15102; recombinant PAFAH1B3, FP-rhodamine probe; inhibition, % at 3.39 µM; 340,000 tested, 0.28% active;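 active means inhibition above the screen-wide average of all tested compounds plus 3 SD, cut at about 25% in these data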;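 further: 0% = enzyme with DMSO only and 100% = wells lacking PAFAH1B3 protein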
ARFGAP1 inh – inhibitors of rat ARFGAP1 GAP activity, primary screen, biochemical, fluorescence polarization, GDP tracer | ADP-ribosylation factor GTPase-activating protein 1 (Rattus norvegicus), Q62848 | Arfgap1-stimulated ARF1 GTP hydrolysis, GDP FP detection | inhibition, % at 16.5 µM | 360,000 tested, 0.26% active;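 active means inhibition above a per-plate limit, mean inhibition of low control wells plus 3 SD, cut at about 25% in these data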;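 further: 0% = DMSO wells with enzyme and 100% = wells lacking Arfgap1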
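Repeats: one replicate per compound; assay system: rat Arfgap1 catalytic domain, aa 1-136; times: enzyme reaction 120 min at 25 °C after 20 min preincubation; detection: FP of antibody-bound GDP Alexa 633 tracer, ex 620/em 688 nm; benchmarks: high control wells lacking Arfgap1, low control full reaction with DMSO; reagent: human ARF1(Δ1-17)-GTP substrate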
PAFAH1B2 inh – PAFAH1B2 enzyme inhibitors, primary screen, biochemical, fluorescence polarization, human; Platelet-activating factor acetylhydrolase IB subunit alpha2 (Homo sapiens), P68402; recombinant PAFAH1B2, FP-rhodamine activity probe; inhibition, % at 3.39 µM; 340,000 tested, 1.2% active;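 active means inhibition above the mean of all tested compounds plus 3 SD, cut at about 24% in these data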;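 further: 0% = enzyme with DMSO and 100% = wells lacking PAFAH1B2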
Target sequence (P68402 whole entry, looked up): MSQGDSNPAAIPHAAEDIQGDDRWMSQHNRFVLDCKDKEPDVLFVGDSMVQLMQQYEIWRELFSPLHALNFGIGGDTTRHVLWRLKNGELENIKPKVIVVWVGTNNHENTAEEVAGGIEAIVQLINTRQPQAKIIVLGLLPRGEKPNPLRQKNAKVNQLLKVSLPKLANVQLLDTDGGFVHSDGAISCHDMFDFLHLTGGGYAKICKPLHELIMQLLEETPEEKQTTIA
ASAP1 inh – inhibitors of human ASAP1 ArfGAP activity, primary screen, biochemical, fluorescence polarization | ASAP1-stimulated ARF1 GTP hydrolysis, GDP FP detection | inhibition, % at 16.5 µM | AID 624377, 2012 | Arf-GAP with SH3 domain, ANK repeat and PH domain-containing protein 1 (Homo sapiens), … | 360,000 tested, 0.19% active; in the data active means inhibition above about 25%;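 further: 0% = vehicle with enzyme and substrate and 100% = no enzyme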
pPAFAH FP inh – pPAFAH enzyme inhibitors, primary screen, biochemical, fluorescence polarization, human. recombinant pPAFAH, FP-rhodamine probe fluorescence polarization. inhibition, % at 3.39 µM. 330,000 tested, 1.5% active;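 active means inhibition above the mean inhibition across the screen plus 3 SD, cut at about 25% in these data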;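 further: inhibitors block binding of the rhodamine activity-based probe so polarization drops; 0% = enzyme with DMSO and 100% = wells lacking pPAFAH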
Target sequence (Q13093 whole entry, looked up): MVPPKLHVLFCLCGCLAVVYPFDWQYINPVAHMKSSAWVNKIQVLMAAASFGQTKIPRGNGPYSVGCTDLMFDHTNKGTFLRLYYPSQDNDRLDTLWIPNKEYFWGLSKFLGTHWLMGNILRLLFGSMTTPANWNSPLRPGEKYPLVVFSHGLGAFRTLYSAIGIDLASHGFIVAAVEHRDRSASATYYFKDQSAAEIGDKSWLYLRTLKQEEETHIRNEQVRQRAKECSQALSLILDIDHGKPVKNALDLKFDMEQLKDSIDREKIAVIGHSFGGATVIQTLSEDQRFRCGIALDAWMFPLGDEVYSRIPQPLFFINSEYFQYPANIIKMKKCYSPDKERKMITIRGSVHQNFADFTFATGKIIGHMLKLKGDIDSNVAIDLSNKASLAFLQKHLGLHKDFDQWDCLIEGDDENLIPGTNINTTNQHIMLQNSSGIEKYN
PAFAH2 inh – PAFAH2 enzyme inhibitors, primary screen, biochemical, fluorescence polarization, human. Platelet-activating factor acetylhydrolase 2, cytoplasmic (Homo sapiens), Q99487. recombinant PAFAH2, FP-rhodamine activity probe. inhibition, % at 3.39 µM. 340,000 tested, 0.99% active. AID 492956, 2010;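 active means inhibition above the mean over all tested compounds plus 3 SD, cut at about 30% in these data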;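 further: inhibitors block probe labeling of enzyme so polarization drops; 0% = enzyme with DMSO and 100% = wells lacking PAFAH2 protein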
* = called active by the depositor; . = no result given.

SMILES	PAFAH1B3 inh	ARFGAP1 inh	PAFAH1B2 inh	ASAP1 inh	pPAFAH FP inh	PAFAH2 inh
Cn1c(=O)oc2cc(S(=O)(=O)NCc3ccc(F)cc3)ccc21	-0.5	10.4	4.8	-0.2	0.7	-5.0
Cc1cc(C(=O)COC(=O)c2cccc(O)c2)c(C)n1C1CC1	-1.2	-1.7	4.0	9.3	-1.1	6.4
COc1cccc(=O)c2c(C)n(C)c(C)c12	8.6	12.2	4.5	-2.4	13.1	10.3
COc1ccc(-n2cccc2/C=C2\C(=N)N3N=C(C(C)C)SC3=NC2=O)cc1	1.3	-8.8	7.5	-12.5	5.0	11.0
O=C(CNS(=O)(=O)c1ccccc1)NCC(=O)OCc1ccc(Cl)cc1	-0.3	4.4	27.3*	4.0	4.8	-1.6
O=C(CNC(=O)c1cccc(Br)c1)N/N=C/c1cc(Br)cc(Br)c1O	7.3	-2.0	31.4*	-22.8	12.8	10.9
Nc1c(C(=O)NCC2CCCO2)sc2nc3c(c(-c4ccco4)c12)CC/C3=C\c1ccco1 (stereo not given)	39.4*	-4.5	24.3*	15.7	.	54.1*
CCCN(CCC)CCN1CCN(C(=O)[C@H](CCc2ccccc2)NC(=O)[C@H]2O[C@@H](n3cnc4c(N)ncnc43)[C@H](O)[C@@H]2O)CC1	.	11.2	.	-16.3	.	.
CCOc1ccc(/C=C/c2nc(C#N)c(NCCCOC)o2)cc1	15.4	8.2	2.2	6.8	28.2*	-2.7
O=C(COC(=O)c1cc(S(=O)(=O)N2CCOCC2)ccc1F)Nc1ccc2c(c1)OCO2	-0.2	-0.5	-1.3	-1.6	8.1	2.8
O=C(Nc1ccc(CN2CCOCC2)cc1)c1ccc(-c2cccc([N+](=O)[O-])c2)o1	4.7	36.7*	5.0	37.0*	8.0	-2.6
CC(=O)O[C@H]1CC[C@]2(C)C3CC[C@]4(C)[C@@H]([C@H](C)/C=C/[C@H](C)C(C)C)CC[C@H]4[C@@]34C=C[C@]2(C1)N(C(=O)c1ccccc1)O4 (stereo not given in full)	.	-1.8	.	3.9	.	.
Cn1c(=S)[nH]c2sc3c(c2c1=O)CCC(C(C)(C)C)C3 (stereo not given)	1.8	-2.3	43.5*	8.9	0.2	14.8
CCOC(=O)c1c2c3c(cccc3n(C)c1=O)C(=O)c1ccccc1-2	26.1*	2.2	19.5	12.8	31.0*	27.3
C/C(=N\NC(=S)NCc1ccccc1)c1ccc(Cl)s1	2.1	7.3	1.5	-4.7	17.5	-5.4
O=C(COC(=O)c1nc(Cl)ccc1Cl)NCc1ccc(Cl)cc1Cl	5.5	-2.4	5.5	1.2	.	4.2
COc1ccc(CCN(C)C(=O)c2cccc(S(=O)(=O)NCc3ccccc3)c2)cc1OC	12.3	8.6	-5.2	1.9	-2.6	-4.2
Cc1c(C)c2ccc(OCC(=O)N[C@@H](Cc3ccccc3)C(=O)O)cc2oc1=O	6.8	0.8	-1.2	3.1	1.0	-2.7
O=C(OCC(=O)N1CCN(C(=O)c2ccco2)CC1)c1cc(-c2ccco2)nc2ccccc12	2.8	.	4.8	.	31.1*	51.8*
Cc1ccccc1C(=O)N/N=C/c1ccc([N+](=O)[O-])s1	11.3	0.1	2.6	4.0	10.0	10.2
CC(/C=C1\SC(=S)N(NS(=O)(=O)c2ccc(C)cc2)C1=O)=C\c1ccccc1	4.2	-26.1	28.3*	-14.4	13.8	4.4
Cc1ccc(/C=N/Nc2cccc3cccnc23)c(O)c1	5.3	4.2	7.5	0.9	7.6	4.0
CCCC(=O)Nc1nc(C)c(-c2csc(Nc3cc(OC)ccc3OC)n2)s1	15.4	20.4	12.0	12.2	28.8*	6.9
Cc1cccc(CS(=O)(=O)Cc2ccc(C(=O)NCCCN3CCCC3)o2)c1	6.0	-11.6	-5.7	-1.8	32.7*	-2.5
O=C(Cc1ccccn1)c1ccc(Cl)cc1	0.7	-4.6	5.8	-4.4	3.3	-5.9
SMILES	PAFAH1B3 inh	ARFGAP1 inh	PAFAH1B2 inh	ASAP1 inh	pPAFAH FP inh	PAFAH2 inh
CCN(CC(=O)NCc1ccc(F)cc1)CC(=O)Nc1cc(S(=O)(=O)N(C)C)ccc1C	-2.4	11.6	-2.7	14.3	28.7*	1.6
Cc1csc(NC(=O)c2cc(-c3ccco3)nc3ccccc23)n1	-1.1	-6.1	-2.6	-0.2	25.2*	-1.6
CC(O)(CS(=O)(=O)Cc1cccc(C(F)(F)F)c1)C(=O)Nc1cccc(C(F)(F)F)c1 (stereo not given)	-3.2	1.6	38.5*	-7.8	1.6	-7.3
CCOc1ccc(S(=O)(=O)NCCC(=O)OCC(=O)NC(=O)c2cccn2C)cc1	9.6	5.4	-0.1	3.9	25.3*	1.9
COC(=O)C1=C(C)N(Cc2ccccc2C(F)(F)F)C(=NCc2ccc(OC)cc2)NC1c1ccc(C(F)(F)F)cc1 (stereo not given)	.	8.4	.	-15.0	.	.
CCCCc1c(-c2ccccc2OC)ncn1Cc1ccc(C)cc1	.	-10.5	.	-1.2	.	.
COc1ccc(-c2ccc3c(N)c(C(=O)c4cccc(OC)c4)sc3n2)cc1	-0.3	7.3	-2.2	-1.0	34.4*	1.7
O=C(Oc1ccc(-c2nnco2)cc1)c1cc(S(=O)(=O)N2CCOCC2)ccc1F	.	-2.0	.	-4.8	.	.
Cc1ccc(NS(=O)(=O)c2ccc(C(=O)N3CCC3)cc2)cc1	0.3	6.3	-1.4	4.5	27.5*	2.5
Cc1cc(=O)oc2c3c(cc(OCC(=O)NC(Cc4ccc(Cl)cc4)C(=O)O)c12)OC(C)(C)CC3 (stereo not given)	3.6	-4.2	57.9*	6.0	27.0*	33.2*
C=CCN1[C@@H](C)[C@H](c2ccccc2)Oc2cccc(N3CCCC3)c2S1(=O)=O	.	13.9	.	2.8	.	.
CS(=O)(=O)NCCCCNc1ccc(C(F)(F)F)cc1[N+](=O)[O-]	4.9	-9.0	4.3	-0.9	25.6*	-1.3
COc1cc(C2C(C#N)=C(N)Oc3c2ccc2ccccc32)ccc1OCC(=O)Nc1ccc(C)cc1 (stereo not given)	-16.8	9.3	-14.5	0.5	27.9*	-30.8
COc1ccc([C@@H]2CC(=O)[C@@H]3CN(S(=O)(=O)c4ccc(C)cc4)[C@H](c4ccccc4)C[C@@H]3N2S(=O)(=O)c2ccccc2)cc1	.	1.6	.	2.3	.	.
Cc1c([N+](=O)[O-])cc(S(=O)(=O)Nc2ccc(-c3ccc(N4CCCC4)nn3)cc2)cc1[N+](=O)[O-]	1.6	-5.0	11.6	-0.6	28.5*	14.5
COc1oc(C(=O)NC2CCCCC2)c(-c2ccc(Cl)cc2)c1S(=O)(=O)c1ccccc1	-0.7	-8.3	31.9*	5.9	.	4.8
CCN(C(=O)CSc1nnc(-c2ccc3c(c2)OCO3)o1)C1CCS(=O)(=O)C1 (stereo not given)	7.0	0.8	31.9*	2.4	3.2	-1.3
